{"source": "ChEMBL document CHEMBL1641460", "about": "“Potent and selective thiophene urea-templated inhibitors of S6K” (Bioorg Med Chem Lett, 2011)", "key": {"[1]": {"target": "T1, Ribosomal protein S6 kinase beta-1 (Homo sapiens, UniProt P23443)", "T1 sequence (P23443 whole entry)": "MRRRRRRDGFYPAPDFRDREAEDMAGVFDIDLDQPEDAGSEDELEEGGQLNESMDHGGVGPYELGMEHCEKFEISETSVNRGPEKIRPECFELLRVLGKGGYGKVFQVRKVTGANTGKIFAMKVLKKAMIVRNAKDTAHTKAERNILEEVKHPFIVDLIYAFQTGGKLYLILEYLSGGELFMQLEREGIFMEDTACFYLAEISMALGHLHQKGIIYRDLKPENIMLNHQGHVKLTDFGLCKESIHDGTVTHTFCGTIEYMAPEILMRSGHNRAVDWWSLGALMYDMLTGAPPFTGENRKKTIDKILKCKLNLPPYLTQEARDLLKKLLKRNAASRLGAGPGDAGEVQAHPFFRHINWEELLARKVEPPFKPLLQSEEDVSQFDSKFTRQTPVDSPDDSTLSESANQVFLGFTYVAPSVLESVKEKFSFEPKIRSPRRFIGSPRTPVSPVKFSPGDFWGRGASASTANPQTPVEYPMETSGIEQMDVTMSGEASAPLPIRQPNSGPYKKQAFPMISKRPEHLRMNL", "assay": "Inhibition of S6K1"}, "CYP2C9": {"target": "CYP2C9 (Homo sapiens, UniProt P11712)", "sequence (P11712 whole entry)": "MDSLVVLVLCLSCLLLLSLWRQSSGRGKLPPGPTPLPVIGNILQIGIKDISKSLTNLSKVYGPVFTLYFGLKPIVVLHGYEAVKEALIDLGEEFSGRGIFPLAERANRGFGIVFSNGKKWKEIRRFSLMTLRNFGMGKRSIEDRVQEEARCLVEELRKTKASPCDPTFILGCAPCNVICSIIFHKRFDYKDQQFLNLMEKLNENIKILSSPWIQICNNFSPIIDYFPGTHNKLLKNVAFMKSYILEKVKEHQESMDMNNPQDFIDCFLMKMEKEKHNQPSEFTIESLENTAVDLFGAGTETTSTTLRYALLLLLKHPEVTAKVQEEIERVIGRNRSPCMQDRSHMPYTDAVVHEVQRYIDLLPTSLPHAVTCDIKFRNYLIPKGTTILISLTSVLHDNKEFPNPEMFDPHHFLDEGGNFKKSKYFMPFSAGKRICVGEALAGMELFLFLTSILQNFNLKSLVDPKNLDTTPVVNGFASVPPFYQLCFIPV", "assay": "Inhibition of CYP2C9 at 3 uM by LC/MS/MS analysis", "assay_type": "ADME"}, "CYP1A2": {"target": "T2, CYP1A2 (Homo sapiens, UniProt P05177)", "T2 sequence (P05177 whole entry)": "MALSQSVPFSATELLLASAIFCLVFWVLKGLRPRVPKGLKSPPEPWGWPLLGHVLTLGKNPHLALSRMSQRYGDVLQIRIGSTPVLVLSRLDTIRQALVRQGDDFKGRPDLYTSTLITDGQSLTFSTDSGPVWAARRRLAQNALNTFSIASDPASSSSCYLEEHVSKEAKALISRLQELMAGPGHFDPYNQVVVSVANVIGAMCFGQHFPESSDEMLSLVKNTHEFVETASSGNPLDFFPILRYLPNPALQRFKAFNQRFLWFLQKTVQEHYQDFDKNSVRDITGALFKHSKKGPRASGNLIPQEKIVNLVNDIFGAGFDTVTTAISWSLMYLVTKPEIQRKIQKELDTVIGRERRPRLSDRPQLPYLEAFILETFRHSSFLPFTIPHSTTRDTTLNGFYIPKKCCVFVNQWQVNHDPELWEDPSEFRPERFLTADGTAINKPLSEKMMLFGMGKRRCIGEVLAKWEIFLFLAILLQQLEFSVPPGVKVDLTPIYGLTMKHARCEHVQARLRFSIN", "assay": "Inhibition of CYP1A2 at 3 uM by LC/MS/MS analysis", "assay_type": "ADME"}, "[2]": {"assay": "Half life in human hepatocytes at 1 uM by LC/MS/MS analysis", "assay_type": "ADME, cell-based, Liver, Hepatocyte", "method_in_brief": "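Stability measured in intact human hepatocytes, with remaining parent compound quantified by LC/MS/MS. Result expressed as half-life (T1/2) in minutes.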"}, "[3]": {"target": "T1, Ribosomal protein S6 kinase beta-1", "assay": "Inhibition of S6K1 in ribosomal protein S6 by whole cell assay"}, "CYP3A4": {"target": "CYP3A4 (Homo sapiens, UniProt P08684)", "sequence (P08684 whole entry)": "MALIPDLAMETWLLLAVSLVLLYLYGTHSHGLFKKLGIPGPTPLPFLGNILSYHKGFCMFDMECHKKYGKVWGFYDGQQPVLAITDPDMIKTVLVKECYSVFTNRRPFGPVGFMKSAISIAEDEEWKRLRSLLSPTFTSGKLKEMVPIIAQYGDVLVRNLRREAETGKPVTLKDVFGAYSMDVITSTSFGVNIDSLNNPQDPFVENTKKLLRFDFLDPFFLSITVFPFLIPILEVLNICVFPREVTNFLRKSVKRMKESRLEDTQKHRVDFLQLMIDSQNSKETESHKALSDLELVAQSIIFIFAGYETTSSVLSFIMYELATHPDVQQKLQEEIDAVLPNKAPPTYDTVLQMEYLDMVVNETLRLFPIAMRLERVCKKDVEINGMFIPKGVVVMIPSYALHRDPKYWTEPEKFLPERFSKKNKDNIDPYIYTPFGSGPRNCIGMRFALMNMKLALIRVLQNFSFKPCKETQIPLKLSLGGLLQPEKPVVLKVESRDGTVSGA", "assay": "Inhibition of CYP3A4 at 3 uM by LC/MS/MS analysis", "assay_type": "ADME"}, "CYP2D6": {"target": "CYP2D6 (Homo sapiens, UniProt P10635)", "sequence (P10635 whole entry)": "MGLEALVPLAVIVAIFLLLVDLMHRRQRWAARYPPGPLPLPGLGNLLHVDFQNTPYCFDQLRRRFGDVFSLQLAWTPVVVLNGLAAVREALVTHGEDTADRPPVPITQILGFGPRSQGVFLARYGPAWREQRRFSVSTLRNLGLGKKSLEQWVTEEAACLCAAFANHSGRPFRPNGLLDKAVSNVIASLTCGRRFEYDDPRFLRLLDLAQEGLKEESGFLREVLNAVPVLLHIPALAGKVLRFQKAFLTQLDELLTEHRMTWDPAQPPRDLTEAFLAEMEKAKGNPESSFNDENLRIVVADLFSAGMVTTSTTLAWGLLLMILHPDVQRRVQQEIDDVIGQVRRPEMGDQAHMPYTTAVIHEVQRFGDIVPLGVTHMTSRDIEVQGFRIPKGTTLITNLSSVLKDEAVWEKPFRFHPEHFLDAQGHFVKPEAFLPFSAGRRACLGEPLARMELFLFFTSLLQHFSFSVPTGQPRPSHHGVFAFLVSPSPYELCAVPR", "assay": "Inhibition of CYP2D6 at 3 uM by LC/MS/MS analysis", "assay_type": "ADME"}, "[4]": {"target": "Voltage-gated inwardly rectifying potassium channel KCNH2 (Homo sapiens, UniProt Q12809)", "sequence (Q12809 whole entry)": "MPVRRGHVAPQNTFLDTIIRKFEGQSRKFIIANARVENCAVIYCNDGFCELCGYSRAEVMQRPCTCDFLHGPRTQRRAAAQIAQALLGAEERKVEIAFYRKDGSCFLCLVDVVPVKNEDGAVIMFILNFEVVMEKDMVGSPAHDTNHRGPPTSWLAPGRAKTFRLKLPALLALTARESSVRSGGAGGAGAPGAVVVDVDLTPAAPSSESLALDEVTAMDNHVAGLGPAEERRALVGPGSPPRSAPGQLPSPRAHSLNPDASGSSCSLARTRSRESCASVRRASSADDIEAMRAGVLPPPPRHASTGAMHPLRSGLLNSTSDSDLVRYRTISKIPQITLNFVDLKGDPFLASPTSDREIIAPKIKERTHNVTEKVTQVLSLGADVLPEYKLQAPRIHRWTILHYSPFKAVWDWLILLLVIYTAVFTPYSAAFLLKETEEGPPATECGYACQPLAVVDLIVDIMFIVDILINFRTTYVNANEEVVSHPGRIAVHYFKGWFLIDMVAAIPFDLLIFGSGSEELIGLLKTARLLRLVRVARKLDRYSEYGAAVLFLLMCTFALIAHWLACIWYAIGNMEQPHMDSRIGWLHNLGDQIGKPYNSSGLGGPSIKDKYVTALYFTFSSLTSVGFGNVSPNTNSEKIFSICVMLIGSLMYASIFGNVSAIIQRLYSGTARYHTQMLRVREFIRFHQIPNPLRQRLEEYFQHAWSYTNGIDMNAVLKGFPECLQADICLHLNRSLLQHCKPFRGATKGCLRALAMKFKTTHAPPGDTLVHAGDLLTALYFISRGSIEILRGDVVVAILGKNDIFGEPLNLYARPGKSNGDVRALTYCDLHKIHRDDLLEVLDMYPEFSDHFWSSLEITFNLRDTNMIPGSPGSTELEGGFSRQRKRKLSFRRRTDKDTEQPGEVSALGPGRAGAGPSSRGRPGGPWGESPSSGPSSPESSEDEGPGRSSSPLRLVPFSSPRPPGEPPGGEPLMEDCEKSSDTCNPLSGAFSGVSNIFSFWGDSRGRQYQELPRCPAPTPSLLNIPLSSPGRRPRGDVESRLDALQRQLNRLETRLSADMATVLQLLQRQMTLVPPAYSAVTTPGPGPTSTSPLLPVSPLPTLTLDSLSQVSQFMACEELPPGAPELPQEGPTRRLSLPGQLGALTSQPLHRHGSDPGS", "assay": "Displacement of labeled dofetilide from human ERG"}, "[5]": {"assay": "Half life in human liver microsomes at 1 uM by LC/MS/MS analysis", "assay_type": "ADME, Microsome", "method_in_brief": "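Test compound incubated with human liver microsomes to measure Phase I metabolic stability. Remaining compound quantified by LC/MS/MS, and stability reported as half-life (T1/2) in minutes.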"}, "[6]": {"assay": "Kinetic solubility of the compound in 50 mM phosphate buffer at pH 6.5", "assay_type": "physicochemical"}}}
{"smiles": "Cc1c(O)cccc1NC(=O)Nc1sc(C(C)(C)C)cc1C(=O)N1CCS(=O)(=O)CC1", "values": [{"measurement": "IC50", "setting": "[1]", "result": 4000, "unit": "nM"}]}
{"smiles": "CC(C)(C)c1cc(C(=O)NCc2ccccc2)c(NC(=O)Nc2ccc3[nH]ncc3c2)s1", "values": [{"measurement": "IC50", "setting": "[1]", "result": 201, "unit": "nM"}]}
{"smiles": "CCc1cc(C(=O)NCCN(C)C)c(NC(=O)Nc2ccc3[nH]ncc3c2)s1", "values": [{"measurement": "IC50", "setting": "[1]", "result": 62, "unit": "nM"}]}
{"smiles": "CC(C)(C)c1cc(C(=O)NC2CC2)c(NC(=O)Nc2ccc3[nH]ncc3c2)s1", "values": [{"measurement": "inhibition at 3 µM", "setting": "CYP2C9", "result": 11, "unit": "%"}, {"measurement": "IC50", "setting": "[1]", "result": 10, "unit": "nM"}, {"measurement": "inhibition at 3 µM", "setting": "CYP1A2", "result": 40, "unit": "%"}, {"measurement": "half-life at 1 µM", "setting": "[2]", "result": 138, "unit": "min"}, {"measurement": "IC50", "setting": "[3]", "result": 685, "unit": "nM"}, {"measurement": "inhibition at 3 µM", "setting": "CYP3A4", "result": 11, "unit": "%"}, {"measurement": "inhibition at 3 µM", "setting": "CYP2D6", "result": 12, "unit": "%"}, {"measurement": "inhibition (INH)", "setting": "[4]", "result": 0, "unit": "%"}, {"measurement": "half-life at 1 µM", "setting": "[5]", "result": "> 120", "unit": "min"}, {"measurement": "solubility kinetic", "setting": "[6]", "result": 10, "unit": "µg/mL"}]}
{"smiles": "CC(C)(C)c1cc(C(=O)N2CCS(=O)(=O)CC2)c(NC(=O)Nc2ccc(Oc3ccccc3F)cc2)s1", "values": [{"measurement": "IC50", "setting": "[1]", "result": "> 20000", "unit": "nM"}]}
{"smiles": "CN(C)CCNC(=O)c1cc(-c2ccccc2)sc1NC(=O)Nc1ccc2[nH]ncc2c1", "values": [{"measurement": "IC50", "setting": "[1]", "result": 1900, "unit": "nM"}]}
{"smiles": "CC(C)(C)c1cc(C(=O)NCc2ccccc2F)c(NC(=O)Nc2ccc3[nH]ncc3c2)s1", "values": [{"measurement": "IC50", "setting": "[1]", "result": 191, "unit": "nM"}]}
{"smiles": "CC(C)(C)c1cc(C(=O)N2CCS(=O)(=O)CC2)c(NC(=O)Nc2ccc(Oc3ccccc3)cc2)s1", "values": [{"measurement": "IC50", "setting": "[1]", "result": "> 20000", "unit": "nM"}]}
{"smiles": "CC(C)c1cc(C(=O)NCCN(C)C)c(NC(=O)Nc2ccc3[nH]ncc3c2)s1", "values": [{"measurement": "IC50", "setting": "[1]", "result": 29, "unit": "nM"}]}
{"smiles": "C[C@H](O)c1cc(C(=O)NCCN(C)C)c(NC(=O)Nc2ccc3[nH]ncc3c2)s1", "values": [{"measurement": "IC50", "setting": "[1]", "result": 379, "unit": "nM"}]}
{"smiles": "CC(C)(C)c1cc(C(=O)N2CCS(=O)(=O)CC2)c(NC(=O)Nc2ccc3oc4cccnc4c3c2)s1", "values": [{"measurement": "IC50", "setting": "[1]", "result": "> 20000", "unit": "nM"}]}
{"smiles": "CC(C)(C)c1ccc(NC(=O)Nc2ccc3[nH]ncc3c2)s1", "values": [{"measurement": "inhibition at 3 µM", "setting": "CYP2C9", "result": 52, "unit": "%"}, {"measurement": "IC50", "setting": "[1]", "result": 19, "unit": "nM"}, {"measurement": "inhibition at 3 µM", "setting": "CYP1A2", "result": 36, "unit": "%"}, {"measurement": "inhibition at 3 µM", "setting": "CYP3A4", "result": 4, "unit": "%"}, {"measurement": "inhibition at 3 µM", "setting": "CYP2D6", "result": 20, "unit": "%"}, {"measurement": "inhibition (INH)", "setting": "[4]", "result": 0, "unit": "%"}, {"measurement": "half-life at 1 µM", "setting": "[5]", "result": 55, "unit": "min"}, {"measurement": "solubility kinetic", "setting": "[6]", "result": 7, "unit": "µg/mL"}]}
{"smiles": "CC(C)(C)c1cc(C(=O)NCCO)c(NC(=O)Nc2ccc3[nH]ncc3c2)s1", "values": [{"measurement": "inhibition at 3 µM", "setting": "CYP2C9", "result": 30, "unit": "%"}, {"measurement": "IC50", "setting": "[1]", "result": 19, "unit": "nM"}, {"measurement": "inhibition at 3 µM", "setting": "CYP1A2", "result": 52, "unit": "%"}, {"measurement": "half-life at 1 µM", "setting": "[2]", "result": 263, "unit": "min"}, {"measurement": "inhibition at 3 µM", "setting": "CYP3A4", "result": 0, "unit": "%"}, {"measurement": "inhibition at 3 µM", "setting": "CYP2D6", "result": 9, "unit": "%"}, {"measurement": "inhibition (INH)", "setting": "[4]", "result": 0, "unit": "%"}, {"measurement": "half-life at 1 µM", "setting": "[5]", "result": "> 120", "unit": "min"}, {"measurement": "solubility kinetic", "setting": "[6]", "result": 41, "unit": "µg/mL"}]}
{"smiles": "CC(C)(C)c1cc(C(=O)N2CCS(=O)(=O)CC2)c(NC(=O)Nc2ccc(Oc3cccnc3)cc2)s1", "values": [{"measurement": "IC50", "setting": "[1]", "result": 9000, "unit": "nM"}]}
{"smiles": "CC(C)(C)c1cc(C(=O)N2CCS(=O)(=O)CC2)c(NC(=O)Nc2ccc3[nH]ncc3c2)s1", "values": [{"measurement": "IC50", "setting": "[1]", "result": 34, "unit": "nM"}]}
{"smiles": "COCCNC(=O)c1cc(C(C)(C)C)sc1NC(=O)Nc1ccc2[nH]ncc2c1", "values": [{"measurement": "inhibition at 3 µM", "setting": "CYP2C9", "result": 14, "unit": "%"}, {"measurement": "IC50", "setting": "[1]", "result": 7, "unit": "nM"}, {"measurement": "inhibition at 3 µM", "setting": "CYP1A2", "result": 45, "unit": "%"}, {"measurement": "half-life at 1 µM", "setting": "[2]", "result": 367, "unit": "min"}, {"measurement": "inhibition at 3 µM", "setting": "CYP3A4", "result": 2, "unit": "%"}, {"measurement": "inhibition at 3 µM", "setting": "CYP2D6", "result": 0, "unit": "%"}, {"measurement": "inhibition (INH)", "setting": "[4]", "result": 0, "unit": "%"}, {"measurement": "half-life at 1 µM", "setting": "[5]", "result": "> 120", "unit": "min"}, {"measurement": "solubility kinetic", "setting": "[6]", "result": 10, "unit": "µg/mL"}]}
{"smiles": "CN(C)CCNC(=O)c1cc(C2CC2)sc1NC(=O)Nc1ccc2[nH]ncc2c1", "values": [{"measurement": "IC50", "setting": "[1]", "result": 70, "unit": "nM"}]}
{"smiles": "CC(C)(C)c1cc(C(=O)N2CCOCC2)c(NC(=O)Nc2ccc3[nH]ncc3c2)s1", "values": [{"measurement": "IC50", "setting": "[1]", "result": 207, "unit": "nM"}]}
{"smiles": "CC(C)(C)c1cc(C(=O)N2CCS(=O)(=O)CC2)c(NC(=O)Nc2ccc(Oc3ccncc3)cc2)s1", "values": [{"measurement": "IC50", "setting": "[1]", "result": "> 20000", "unit": "nM"}]}
{"smiles": "Cc1cc(C(=O)NCCN(C)C)c(NC(=O)Nc2ccc3[nH]ncc3c2)s1", "values": [{"measurement": "IC50", "setting": "[1]", "result": 223, "unit": "nM"}]}
{"smiles": "C[C@@H](O)c1cc(C(=O)NCCN(C)C)c(NC(=O)Nc2ccc3[nH]ncc3c2)s1", "values": [{"measurement": "IC50", "setting": "[1]", "result": 196, "unit": "nM"}]}
{"smiles": "COc1ccccc1Oc1ccc(NC(=O)Nc2sc(C(C)(C)C)cc2C(=O)N2CCS(=O)(=O)CC2)cc1", "values": [{"measurement": "IC50", "setting": "[1]", "result": "> 20000", "unit": "nM"}]}
{"smiles": "CN(C)CCNC(=O)c1cc(C(C)(C)C)sc1NC(=O)Nc1ccc2[nH]ncc2c1", "values": [{"measurement": "inhibition at 3 µM", "setting": "CYP2C9", "result": 0, "unit": "%"}, {"measurement": "IC50", "setting": "[1]", "result": 15, "unit": "nM"}, {"measurement": "inhibition at 3 µM", "setting": "CYP1A2", "result": 18, "unit": "%"}, {"measurement": "half-life at 1 µM", "setting": "[2]", "result": 125, "unit": "min"}, {"measurement": "IC50", "setting": "[3]", "result": 521, "unit": "nM"}, {"measurement": "inhibition at 3 µM", "setting": "CYP3A4", "result": 0, "unit": "%"}, {"measurement": "inhibition at 3 µM", "setting": "CYP2D6", "result": 7, "unit": "%"}, {"measurement": "inhibition (INH)", "setting": "[4]", "result": 28, "unit": "%"}, {"measurement": "half-life at 1 µM", "setting": "[5]", "result": 38, "unit": "min"}, {"measurement": "solubility kinetic", "setting": "[6]", "result": 171, "unit": "µg/mL"}]}
